Assay results as given in ChEMBL document CHEMBL3763122, “Synthesis, vasorelaxant activity and 2D-QSAR study of some novel pyridazine derivatives” (Eur J Med Chem, 2016).
Where a name gives a salt, the structure may show the parent alone.

Assay: Vasorelaxant activity in Wistar rat thoracic aortic ring precontracted with norepinephrine hydrochloride
Type: functional
Conditions: Thoracic aorta
Summary of the method: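 Isolated rat thoracic aortic rings held at 2 g resting tension for 2 h. Contraction to norepinephrine hydrochloride (10^-6 M) measured before and after exposure to increasing concentrations of compound. Compounds dissolved in DMSO as a 0.01 M stock. DMSO-alone controls run at matching concentrations. Doxazosin mesylate served as reference standard.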

Row | SMILES | IC50 [µM]
1 | N#Cc1cnn(-c2ccc(-c3ccc(Cl)cc3)nn2)c1N | 310
2 | COc1ccccc1-c1ccc(N2CCCC2)nn1 | 284
3 | COc1ccccc1-c1ccc(NN)nn1 | 279
4 | COc1ccc(-c2ccc(-n3ccnc3)nn2)cc1 | 259
5 | N#Cc1cnn(-c2ccc(-c3ccccc3)nn2)c1N | 287
6 | COc1ccccc1-c1ccc(-n2nc(C)cc2C)nn1 | 299
7 | Clc1ccc(-c2ccc(N3CCCC3)nn2)cc1 | 300
8 | COc1ccccc1-c1ccc(NNC(=O)NC2CCCCC2)nn1 | 266
9 | Clc1ccc(-c2ccc(-n3ccnc3)nn2)cc1 | 255
10 | COc1ccc(/C=N/Nc2ccc(-c3ccccc3OC)nn2)c(OC)c1 | 259
11 | NNc1ccc(-c2ccc(Cl)cc2)nn1 | 275
12 | COc1ccccc1-c1ccc(-n2ncc(C#N)c2N)nn1 | 316
13 | COc1ccc(-c2ccc(-n3ncc(C#N)c3N)nn2)cc1 | 260
14 | COc1ccc(-c2ccc(-n3nc(C)cc3C)nn2)cc1 | 323
15 | c1ccc(-c2ccc(-n3ccnc3)nn2)cc1 | 273

Next, values leading:

Row | IC50 [µM] | SMILES
16 | 205 | COc1ccccc1-c1ccc(-n2ccnc2)nn1
17 | 205 | COc1ccc(/C=N/Nc2ccc(-c3ccc(Cl)cc3)nn2)c(OC)c1
18 | 225 | CCOC(=O)c1cnn(-c2ccc(-c3ccccc3OC)nn2)c1N
19 | 200 | COc1ccc(/C=N/Nc2ccc(-c3ccccc3OC)nn2)cc1
20 | 235 | c1ccc(-c2ccc(N3CCCC3)nn2)cc1
21 | 235 | COc1ccc(-c2ccc(NN)nn2)cc1
22 | 254 | CCOC(=O)c1cnn(-c2ccc(-c3ccccc3)nn2)c1N
23 | 255 | COc1cc(/C=N/Nc2ccc(-c3ccc(Cl)cc3)nn2)cc(OC)c1OC
24 | 206 | NNc1ccc(-c2ccccc2)nn1
25 | 230 | CCOC(=O)c1cnn(-c2ccc(-c3ccc(Cl)cc3)nn2)c1N
26 | 207 | O=C(NNc1ccc(-c2ccc(Cl)cc2)nn1)Nc1ccccc1
27 | 216 | CCOC(=O)c1cnn(-c2ccc(-c3ccc(OC)cc3)nn2)c1N
28 | 248 | COc1ccccc1-c1ccc(N/N=C/c2ccc(C(F)(F)F)cc2)nn1
29 | 177 | O=C(NNc1ccc(-c2ccc(Cl)cc2)nn1)NC1CCCCC1
30 | 198 | Cc1cc(C)n(-c2ccc(-c3ccccc3)nn2)n1
31 | 213 | Cc1cc(C)n(-c2ccc(-c3ccc(Cl)cc3)nn2)n1
32 | 209 | FC(F)(F)c1ccc(/C=N/Nc2ccc(-c3ccc(Cl)cc3)nn2)cc1
33 | 217 | COc1ccc(/C=N/Nc2ccc(-c3ccc(Cl)cc3)nn2)cc1
34 | 221 | COc1ccccc1-c1ccc(N/N=C/c2cc(OC)c(OC)c(OC)c2)nn1
35 | 226 | COc1cc2nc(N3CCN(C(=O)C4COc5ccccc5O4)CC3)nc(N)c2cc1OC (stereo not given) [DOXAZOSIN MESYLATE]
